One assay deals with Sts-1. The note with it: cited from earlier work.
Assay [1] deals with T1, Sts-1HP (Homo sapiens, UniProt Q8TF42). Briefly: OMFP fluorescence phosphatase assay, 1,536-well HTS. It counts as biochemical. To be noted: for Averaged Max. Response (%): LOPAC pilot screen, 5.8 μM nominal concentration, triplicate, OMFP substrate.
For assay [2] the following is noted: read-out: Counterscreen IC50; compound added after NaOH stop, 10-point titration. The procedure, abridged: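 Same reagents and protocol as the primary OMFP screen: Sts-1HP at 750 ng/mL final in 30 mM Tris HCl, 75 mM NaCl, 1 mM EDTA, 1 mM DTT; OMFP 50 μM final; 20 min at room temperature in the dark; stopped with NaOH (100 mM final). Test compound is added after the NaOH stop. Fluorescence read; 10-point 3-fold titration in triplicate. IC50 comes from a four-parameter sigmoidal fit with adjustable baseline.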

The target in assay [3] is T1, Sts-1HP. The assay can be described thus: pNPP absorbance phosphatase assay, inhibition analysis. To be noted: for Ki Ratio: Ki of construct / Ki of wild-type Sts-1HP, wild-type; for Mode of inhibition: double reciprocal plots, several inhibitor concentrations. The assay is classed as biochemical.
In another assay the target is Sts-1HP Y596L (Homo sapiens, UniProt Q8TF42, Y607L). The assay can be described thus: pNPP inhibition analysis of Sts-1HP mutant. It counts as biochemical. The procedure, abridged: (§1)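 Mutant Sts-1HP is expressed in E. coli BL21(DE3) and purified. Assay uses 20 mM Tris (pH 7.5), 150 mM NaCl, 5 mM MgCl2 and 1 mM βME with varying pNPP, following pNP release at 405 nm. Initial rates (<10% completion) are measured at several fixed inhibitor concentrations, with controls for compound optical interference, in triplicate. Ki is derived from Km in the presence of inhibitor via a Lineweaver-Burk competitive fit.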

The next assay has as its target SHP1 (Homo sapiens, UniProt P29350). Briefly: pNPP inhibition analysis, selectivity. It counts as biochemical. The note with it: for Selectivity: more active against Sts-1 than SHP1: from Ki values, Table 4.
A further assay deals with Sts-1HP Y596F (Homo sapiens, UniProt Q8TF42, Y607F). Briefly: pNPP inhibition analysis of Sts-1HP mutant. The assay is classed as biochemical. The procedure, abridged: as §1
Another assay deals with T2, PTP-1B (Homo sapiens, UniProt P18031).
T2 sequence (P18031 1-435): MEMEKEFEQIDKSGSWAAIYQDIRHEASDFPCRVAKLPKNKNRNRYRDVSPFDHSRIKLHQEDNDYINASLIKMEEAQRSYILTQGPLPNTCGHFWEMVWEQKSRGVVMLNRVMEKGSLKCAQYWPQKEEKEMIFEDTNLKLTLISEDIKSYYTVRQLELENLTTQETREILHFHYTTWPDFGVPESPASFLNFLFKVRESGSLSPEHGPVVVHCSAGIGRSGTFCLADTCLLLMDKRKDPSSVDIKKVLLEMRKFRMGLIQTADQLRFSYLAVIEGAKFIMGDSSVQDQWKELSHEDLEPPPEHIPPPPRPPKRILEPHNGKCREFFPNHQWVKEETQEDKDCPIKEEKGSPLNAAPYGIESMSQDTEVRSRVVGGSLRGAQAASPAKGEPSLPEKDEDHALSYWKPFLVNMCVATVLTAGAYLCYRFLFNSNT
Briefly: pNPP inhibition analysis, selectivity. The assay is classed as biochemical. The note with it: for Selectivity: more active against Sts-1 than PTP1B: from Ki values, Table 4.

In a further assay the target is Sts-1HP W494L (Homo sapiens, UniProt Q8TF42, W505L). Briefly: pNPP inhibition analysis of Sts-1HP mutant. The assay is classed as biochemical. The procedure, abridged: as §1
A further assay concerns the target Sts-1HP W494F (Homo sapiens, UniProt Q8TF42, W505F). The assay can be described thus: pNPP inhibition analysis of Sts-1HP mutant. The assay is classed as biochemical. The procedure, abridged:
as §1

The next assay addresses Sts-1HP W494H (Homo sapiens, UniProt Q8TF42, W505H). Briefly: pNPP inhibition analysis of Sts-1HP mutant. It counts as biochemical. The procedure, abridged:
as §1

Sequence of SHP1 (P29350 whole entry): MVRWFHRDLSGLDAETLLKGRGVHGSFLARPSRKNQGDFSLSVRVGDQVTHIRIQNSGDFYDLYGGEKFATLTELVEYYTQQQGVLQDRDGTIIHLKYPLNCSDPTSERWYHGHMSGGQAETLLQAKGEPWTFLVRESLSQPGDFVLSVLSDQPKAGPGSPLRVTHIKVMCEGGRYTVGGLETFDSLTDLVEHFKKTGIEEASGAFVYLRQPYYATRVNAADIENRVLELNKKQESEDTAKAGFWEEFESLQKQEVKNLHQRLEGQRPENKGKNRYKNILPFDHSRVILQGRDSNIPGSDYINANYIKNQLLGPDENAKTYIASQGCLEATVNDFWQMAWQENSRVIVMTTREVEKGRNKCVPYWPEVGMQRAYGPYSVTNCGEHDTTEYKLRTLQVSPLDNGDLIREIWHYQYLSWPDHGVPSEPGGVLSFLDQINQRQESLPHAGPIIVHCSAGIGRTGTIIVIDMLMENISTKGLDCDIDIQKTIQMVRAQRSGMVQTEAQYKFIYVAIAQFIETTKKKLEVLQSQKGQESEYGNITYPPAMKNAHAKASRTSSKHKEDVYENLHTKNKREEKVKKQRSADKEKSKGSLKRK
T1 sequence (Q8TF42 384-647 limits assumed): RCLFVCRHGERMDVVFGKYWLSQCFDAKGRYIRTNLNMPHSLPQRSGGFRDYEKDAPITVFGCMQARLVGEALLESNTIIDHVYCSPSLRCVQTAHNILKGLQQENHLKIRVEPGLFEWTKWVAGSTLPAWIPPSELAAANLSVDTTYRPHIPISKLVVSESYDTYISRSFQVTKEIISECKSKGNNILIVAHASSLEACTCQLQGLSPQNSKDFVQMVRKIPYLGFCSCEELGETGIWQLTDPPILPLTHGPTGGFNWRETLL
Sequence of Sts-1HP W494F (Q8TF42 384-647 W505F): as the sequence (Q8TF42 384-647 limits assumed) above, with W122F counted along it
Sequence of Sts-1HP W494H (Q8TF42 384-647 W505H): as the sequence (Q8TF42 384-647 limits assumed) above, with W122H counted along it
Sequence of Sts-1HP Y596L (Q8TF42 384-647 Y607L): as the sequence (Q8TF42 384-647 limits assumed) above, with Y224L counted along it
Sequence of Sts-1HP W494L (Q8TF42 384-647 W505L): as the sequence (Q8TF42 384-647 limits assumed) above, with W122L counted along it
Sequence of Sts-1HP Y596F (Q8TF42 384-647 Y607F): as the sequence (Q8TF42 384-647 limits assumed) above, with Y224F counted along it

By Ki is commonly meant a measure of affinity in units of concentration, obtained from inhibition or displacement. Usually IC50 stands for the concentration that inhibits the measured activity by half. On to `O=C1C(=NNc2ccc(S(=O)(=O)O)cc2)C(c2ccc([N+](=O)[O-])cc2)=NN1c1ccccc1` [PHPS1, 4-[2-[1,5-dihydro-3-(4-nitrophenyl)-5-oxo-1-phenyl-4H-pyrazol-4-ylidene]hydrazinyl]-benzenesulfonic acid], for which, on Sts-1, the Ki is 1 µM. For the same molecule, at Sts-1HP [1], it took 17.6 µM to reach half-maximal inhibition (IC50).
Consider `CN(C)[C@@H]1C(O)=C(C(N)=O)C(=O)[C@@]2(O)C(O)=C3C(=O)c4c(O)ccc(Cl)c4[C@@H](O)[C@H]3C[C@@H]12` [Demeclocycline], for which the IC50 in assay [2] was over 14.5 µM; against Sts-1HP [1], 4.7 µM.
Turning to `Cc1nc(N=Nc2cc(S(=O)(=O)O)c3cc([N+](=O)[O-])cc(S(=O)(=O)O)c3c2)c(COP(=O)(O)O)c(C=O)c1O` [PPNDS], the IC50 in [2] is over 29 µM.
Consider `O=C(O)C1=CC(=C(c2ccc(O)c(C(=O)O)c2)c2ccc(O)c(C(=O)O)c2)C=CC1=O` [Aurintricarboxylic Acid], for which the “Averaged Max. Response (%)” value at Sts-1HP [1] is reported as 89.95%.
`CN(N=O)c1ccc(O)c(O)c1` [Methyl-3,4-Dephostatin]: at Sts-1HP [1], the “Averaged Max. Response (%)” value came to 46.07%.
Turning to `C[C@](N)(Cc1ccc(O)c(O)c1)C(=O)O` [L-α-methyl DOPA], the “Averaged Max. Response (%)” value on Sts-1HP [1] came out at 57.45%.
Still for that read-out and setting: the value for `NC(Cc1cc(O)c(O)cc1O)C(=O)O` (racemic) [6-Hydroxy-DL-DOPA] was 64.86%.
Take `C=C1c2cccc(O)c2C(=O)C2=C(O)[C@]3(O)C(=O)C(C(N)=O)=C(O)[C@@H](N(C)C)[C@@H]3[C@@H](O)[C@H]12` [Methacycline]: the affinity on Sts-1HP [3], expressed as Ki, was 326 ± 35 µM. For the same molecule, the IC50 in assay [2] was over 14.5 µM; against Sts-1HP [1] it was 0.67 µM.
For `C[C@H]1c2cccc(O)c2C(=O)C2=C(O)[C@]3(O)C(=O)C(C(N)=O)=C(O)[C@@H](N(C)C)[C@@H]3[C@@H](O)[C@@H]21` [Doxycycline], the Ki on Sts-1HP Y596L was 490 ± 50 µM; on Sts-1HP Y596F it was 390 ± 40 µM; on Sts-1HP [3], 99 ± 19 µM; on Sts-1HP W494L it was 730 ± 40 µM; on Sts-1HP W494F, 1420 ± 110 µM; at Sts-1HP W494H, 1480 ± 90 µM. Moreover, the “Selectivity: more active against Sts-1 than SHP1” value on SHP1 is listed as “more than 200 fold”. For the same molecule, the “Ki Doxycycline” value on SHP1 (pNPP substrate) and at PTP-1B (pNPP substrate) was “No Inhibition” in each case. The “Selectivity: more active against Sts-1 than PTP1B” value on PTP-1B is “more than 200 fold”. Besides, on Sts-1HP [3], the “Ki Ratio” value worked out at 1. Further, on Sts-1HP [3], the Mode of inhibition entry is recorded as “competitive inhibition”. In addition, the IC50 in [2] is over 14.5 µM; at Sts-1HP [1] it was 4.1 µM. Moreover, the “Averaged Max. Response (%)” value on Sts-1HP [1] is recorded as 45.03%.
On to `CN(N=O)c1cc(O)ccc1O` [Dephostatin], for which the “Averaged Max. Response (%)” value at Sts-1HP [1] was found to be 43.47%.
For `O=C(Nc1ccc(C(=O)Nc2ccc(C(=O)Nc3ccc(S(=O)(=O)O)c4cc(S(=O)(=O)O)cc(S(=O)(=O)O)c34)cc2)cc1)Nc1ccc(C(=O)Nc2ccc(C(=O)Nc3ccc(S(=O)(=O)O)c4cc(S(=O)(=O)O)cc(S(=O)(=O)O)c34)cc2)cc1` [NF-279], the IC50 in [2] was over 29 µM.
As for `CN(C)[C@@H]1C(O)=C(C(N)=O)C(=O)[C@@]2(O)C(O)=C3C(=O)c4c(O)cccc4[C@@](C)(O)[C@H]3[C@H](O)[C@@H]12` [Oxytetracyline], in [2], the IC50 was over 14.5 µM.
Turning to `CN(C)c1ccc(O)c2c1C[C@H]1C[C@H]3[C@H](N(C)C)C(O)=C(C(N)=O)C(=O)[C@@]3(O)C(O)=C1C2=O` [Minocycline], the “Averaged Max. Response (%)” value on Sts-1HP [1] was found to be 32.59%.
For `C=C1c2c(Cl)ccc(O)c2C(=O)C2=C(O)[C@]3(O)C(=O)C(C(N)=O)=C(O)[C@@H](N(C)C)[C@@H]3[C@@H](O)[C@H]12` [Meclocycline], the values for the IC50 (in assay [2]; against Sts-1HP [1]) were over 14.5 µM and 1.8 µM, respectively.
For the molecule `COc1cc(-c2ccc(/N=N/c3ccc4c(S(=O)(=O)O)cc(S(=O)(=O)O)c(N)c4c3O)c(OC)c2)ccc1/N=N/c1ccc2c(S(=O)(=O)O)cc(S(=O)(=O)O)c(N)c2c1O` [Chicago Sky Blue], the IC50 in assay [2] is over 14.5 µM; against Sts-1HP [1], 1 µM.
In the case of `CN(C)[C@@H]1C(O)=C(C(N)=O)C(=O)[C@@]2(O)C(O)=C3C(=O)c4c(O)cccc4[C@@](C)(O)[C@H]3C[C@@H]12` [Tetracycline], affinity on Sts-1HP [3] was put at a Ki of 199 ± 20 µM. Besides, the IC50 is over 14.5 µM in [2] and 1.9 µM against Sts-1HP [1].
As for `Nc1c(/N=N/c2ccc(-c3ccc(/N=N/c4cc(S(=O)(=O)O)c5ccccc5c4N)cc3)cc2)cc(S(=O)(=O)O)c2ccccc12` [Congo Red], the Ki on Sts-1HP Y596L turned out to be 0.94 ± 0.05 µM; at SHP1, 3.88 ± 0.59 µM; on Sts-1HP Y596F, 0.23 ± 0.02 µM; at PTP-1B, 1.47 ± 0.34 µM; on Sts-1HP [3], 0.079 ± 0.02 µM; at Sts-1HP W494L, 1.46 ± 0.13 µM. In addition, the Ki is 1.42 ± 0.32 µM on Sts-1HP W494F and 1.07 ± 0.03 µM on Sts-1HP W494H. Besides, the “Selectivity: more active against Sts-1 than SHP1” value at SHP1 is about 50 fold. Moreover, at PTP-1B, the “Selectivity: more active against Sts-1 than PTP1B” value is “approximately 20 fold”. Besides, the “Ki Ratio” value at Sts-1HP [3] is recorded as 1. In addition, the Mode of inhibition result on Sts-1HP [3] is given as “competitive inhibition”. In addition, the results for the IC50 (in assay [2]; against Sts-1HP [1]) were over 14.5 µM and 0.92 µM, respectively.
For `O=c1cc(O)cc(/C=C/c2ccc(O)c(O)c2)o1` [Hispidin], the “Averaged Max. Response (%)” value on Sts-1HP [1] turned out to be 44.44%.
`Cc1cc(-c2ccc(/N=N/c3ccc4c(S(=O)(=O)O)cc(S(=O)(=O)O)c(N)c4c3O)c(C)c2)ccc1/N=N/c1ccc2c(S(=O)(=O)O)cc(S(=O)(=O)O)c(N)c2c1O` [Evans Blue]: affinity at Sts-1HP [3] was put at a Ki of 0.39 ± 0.11 µM. The IC50 in assay [2] was found to be 23.6 µM; at Sts-1HP [1], 3.1 µM.
Turning to `Nc1c(S(=O)(=O)O)cc(Nc2ccc(Nc3nc(Cl)nc(Nc4cccc(S(=O)(=O)O)c4)n3)c(S(=O)(=O)O)c2)c2c1C(=O)c1ccccc1C2=O` [Reactive Blue 2], on Sts-1HP [1], the “Averaged Max. Response (%)” value is 58.99%.
As to `O=c1c(O)c(-c2ccc(O)cc2O)oc2cc(O)cc(O)c12` [Morin], the “Averaged Max. Response (%)” value at Sts-1HP [1] stood at 44.94%.

The values are drawn from PMC6368478 (ACS infectious diseases, 2018).
